Experimental data from PubChem BioAssay.
Inconclusive results are not listed.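 The calls were made as follows, unless noted: active = inhibition over a set limit, the all-compound mean plus 3 SD, in both replicate runs; inconclusive = over that limit in just one replicate run; inactive = at or under that limit in both runs.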

Key:
[1] = OD615 S. cerevisiae growth inhibition, permissive medium, pilot counter-assay, permissive growth control for S. cerevisiae lifespan shortening project (AID 705;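 active = growth inhibition above 25% in both replicates, a cutoff set 3 SD above the mean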); details: OD615, 24 h, at 10 µM, hits give high values
Summary of the method: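 Material: engineered DeaD yeast; compound dosing: one dose 10 µM, DMSO 0.25% final; measure: yeast growth inhibition indicated by reduced 24 h OD615; detection: OD615 turbidity read; incubation: cells pre-grown 4 h, then 24 h compound exposure, 30 °C humidified; medium: permissive synthetic complete medium with raffinose and galactose carbon sources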

[2] = Restrictive medium S. cerevisiae growth inhibition, OD615, pilot screen of yeast lifespan reduction project, restrictive growth control (AID 706;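 active = growth inhibition above a set limit, 3 SD over mean compound inhibition, in both replicates, cut at about 43% in these data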;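 also: modified DeaD lifespan yeast strain shifted to restrictive glucose medium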); details: OD615, 48 h, at 10 µM, hits give high values
Summary of the method: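 material = engineered S. cerevisiae DeaD strain | medium = glucose-based CSMM-D restrictive medium | times = 4 h pre-incubation, 48 h exposure at 30 °C | technique = OD615 absorbance reading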

[3] = viability gain of MRP-1-high H69AR cells under doxorubicin, pilot screen, MRP-1 activator project, CellTiter-Glo, duplicate (AID 807;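 active = viability increase at or above a cutoff of the median across tested compounds plus 3 SD, cut at about 8.5% in these data, passing the limit was not always enough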;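 also: compound pretreatment 18-22 h then 72 h combined with doxorubicin; 0% = doxorubicin alone and 100% = vehicle without doxorubicin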); details: H69AR viability with doxorubicin, CellTiter-Glo luminescence; at 10 µM; hits give high values
[4] = growth suppression of beta-catenin knockout HCT116, pilot screen, human colon tumor cells (AID 823;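 active = cell viability at or below a set limit in both duplicate runs, the limit being the all-compound median minus 4 SD, cut at about 23% in these data, passing the limit was not always enough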;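 also: 0% = wells killed by 20 µM Hyamine and 100% = untreated DMSO cell wells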); details: CellTiter-Glo, 60 h, at 10 µM, hits give low values
[5] = growth suppression of PTEN-deleted HCT116, pilot screen, cell-based, HCT116 clonal line, CellTiter-Glo (AID 824;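 active = viability at or below 27.92% in each of two runs, the all-compound median minus 4 SD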;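 also: 0% = 20 µM Hyamine control and 100% = vehicle cell control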); details: 60 h, at 10 µM, hits give low values
[6] = inhibitors of the yeast RAM network, pilot screen, dse1pr::URA3 reporter, 5-FOA selection (AID 869);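 also: 0% = DMSO wells with no growth and 100% = 10 µM 1-NA-PP1 with full growth; RAM network block rescues cells from 5-FOA so hits raise OD615 growth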; details: S. cerevisiae dse1pr::URA3 5-FOA growth, OD615, 2 d; at 10 µM; hits give high values; strain carries analog-sensitive mutant Cbk1 kinase
[7] = RAM signaling pathway blockade in yeast – S. cerevisiae, Pdr1DBD-CYC8 efflux-inhibited sensitized strain, primary screen (AID 1298;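 active = RAM network inhibition above 8.4% in each of two replicates, 3 SD over the compound average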;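 also: 0% = DMSO untreated cells without growth and 100% = 10 µM 1-NA-PP1 full growth; higher means more yeast growth rescued from 5-FOA killing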); details: S. cerevisiae cbk1-as DSE1-URA3 strain, 5-FOA growth OD615, 2 d; at 50 µM; hits give high values

C=CCn1c(SCCCC)nc(O)cc1=O
inactive: growth inhibition [1] 1.55% | growth inhibition [2] 8.79% | viability increase [3] -0.11% | viability [4] 105% | viability [5] 102% | inhibition [6] 0.02% | RAM network inhibition [7] -0.21%

COc1cccc(C2NC(=O)NC(O)(C(F)(F)F)C2C(=O)c2cccnc2)c1OC (configuration not stated)
inactive: growth inhibition [1] 2.02% | growth inhibition [2] -2.12% | viability increase [3] 0.64% | viability [4] 109% | viability [5] 98.9% | inhibition [6] 1.14% | RAM network inhibition [7] 0.92%

CCOC(=O)N1CCN(C(=O)c2oc(=O)c3ccccc3c2-c2ccc(C)cc2)CC1
inactive: growth inhibition [1] -8.36% | growth inhibition [2] -8.23% | viability increase [3] 1.15% | viability [4] 96.2% | viability [5] 102% | inhibition [6] 1.23% | RAM network inhibition [7] 3.87%

CCOc1ccccc1N(CC)C(=O)Cn1ncc2c(=O)oc3ccccc3c21
inactive: growth inhibition [1] -11.6% | growth inhibition [2] -7.42% | viability increase [3] -1.85% | viability [4] 95.7% | viability [5] 96.2% | inhibition [6] -0.255% | RAM network inhibition [7] 4.3%

COc1ccc(C(=O)N2CCN(c3ccc(C)cc3C)CC2)cc1OC
inactive: growth inhibition [1] -12.4% | growth inhibition [2] -0.18% | viability increase [3] 3.24% | viability [4] 72.9% | viability [5] 85.7% | inhibition [6] 1.66% | RAM network inhibition [7] 2.92%

COCCOC(=O)C1=C(C)NC2=C(C(=O)CCC2)C1c1ccc(N(C)C)cc1 (configuration not stated)
inactive: growth inhibition [1] -4.38% | growth inhibition [2] -19.9% | viability increase [3] -1.53% | viability [4] 98.6% | viability [5] 93.4% | inhibition [6] 0.975% | RAM network inhibition [7] 4.47%

COc1ccc(C(=O)c2coc3ccc(O)c(CN(C)C)c23)cc1
inactive: growth inhibition [1] -15% | growth inhibition [2] -11.6% | viability increase [3] -2.46% | viability [4] 84.4% | viability [5] 76.1% | inhibition [6] 0.74% | RAM network inhibition [7] -1.93%

Cc1cc(C)c2c(=O)[nH]c(SCC(=O)N3CCCCC3)nc2n1
inactive: growth inhibition [1] -12.1% | growth inhibition [2] -6.02% | viability increase [3] -0.84% | viability [4] 93.1% | viability [5] 101% | inhibition [6] 0.535% | RAM network inhibition [7] 2.3%

Cc1cc(C(=O)NC2CCCC2)on1
inactive: growth inhibition [1] -11.8% | growth inhibition [2] -21.1% | viability increase [3] 0.32% | viability [4] 107% | viability [5] 102% | inhibition [6] 1.71% | RAM network inhibition [7] 1.5%

Oc1c(C(c2ccc(F)cc2)N2CCc3ccccc3C2)sc2ncnn12 (configuration not stated)
inactive: growth inhibition [1] -5.9% | growth inhibition [2] -6.98% | viability increase [3] 4.08% | viability [4] 103% | viability [5] 91.7% | inhibition [6] 2.67% | RAM network inhibition [7] 3.09%

C=CCc1c(C)nc(SCc2nc3ccccc3c(=O)[nH]2)[nH]c1=O
inactive: growth inhibition [1] 3.73% | growth inhibition [2] 15.9% | viability increase [3] 0.9% | viability [4] 94.2% | viability [5] 96.7% | inhibition [6] 0.91% | RAM network inhibition [7] 1.65%

CCCOC(=O)C1=C(C)NC2=C(C(=O)C(C(=O)OC)C(C)C2)C1c1ccc(N(CC)CC)cc1 (configuration not stated)
inactive: growth inhibition [1] -10.6% | growth inhibition [2] -19.6% | viability increase [3] -3.23% | viability [4] 65.7% | viability [5] 56.8% | inhibition [6] 1.56% | RAM network inhibition [7] 1.46%

Brc1ccc2c(c1)c1nc3ccccc3nc1n2CCN1CCOCC1
inactive: growth inhibition [1] -11% | growth inhibition [2] -0.14% | viability increase [3] -5.95% | viability [4] 56% | viability [5] 59.4% | inhibition [6] 4.42% | RAM network inhibition [7] 5.58%

CCCc1nc(SCC(=O)Nc2cc(C)on2)c2c(=O)n(C)c(=O)n(C)c2n1
inactive: growth inhibition [1] 4.81% | growth inhibition [2] 4.73% | viability increase [3] -1.05% | viability [4] 97.1% | viability [5] 93% | inhibition [6] 3.88% | RAM network inhibition [7] 4.78%

O=C(c1ccncc1)N1CCN(C(=O)c2cccc3ccccc23)CC1
inactive: growth inhibition [1] -14.8% | growth inhibition [2] -7.07% | viability increase [3] -2.73% | viability [4] 101% | viability [5] 93.9% | inhibition [6] 2.16% | RAM network inhibition [7] 2.45%

CCC1CCCCN1C(=O)c1cc2cc(Br)ccc2oc1=O (configuration not stated)
inactive: growth inhibition [1] -9.03% | growth inhibition [2] -15.9% | viability increase [3] -2.87% | viability [4] 106% | viability [5] 94.8% | inhibition [6] 0.68% | RAM network inhibition [7] 2.89%

CCn1c(C(C)NC(C)=O)nc2ccccc21 (configuration not stated)
inactive: growth inhibition [1] -13.6% | growth inhibition [2] -5.8% | viability increase [3] 0.8% | viability [4] 112% | viability [5] 106% | inhibition [6] 2.2% | RAM network inhibition [7] 3.48%

CCS(=O)(=O)n1nc(-c2ccccc2)cc1N
inactive: growth inhibition [1] -3.12% | growth inhibition [2] -16.4% | viability increase [3] -1.52% | viability [4] 98.7% | viability [5] 96.7% | inhibition [6] 0.555% | RAM network inhibition [7] 1.53%

CC(C)CC1(C(=O)O)NC(c2ccccc2O)C2C(=O)N(C(C)C)C(=O)C21 (configuration not stated)
inactive: growth inhibition [1] 3.45% | growth inhibition [2] 3.48% | viability increase [3] -0.07% | viability [4] 102% | viability [5] 99.3% | inhibition [6] 1.27% | RAM network inhibition [7] 3.59%

COc1ccccc1NC(=O)C1=C(C)NC(=O)NC1c1ccc(C)cc1 (configuration not stated)
inactive: growth inhibition [1] -6.15% | growth inhibition [2] -13.7% | viability increase [3] -1.68% | viability [4] 105% | viability [5] 95.6% | inhibition [6] 1.23% | RAM network inhibition [7] -1.08%

CCCc1cc(C(=O)NCc2ccc(OC)cc2)no1
inactive: growth inhibition [1] -7.46% | growth inhibition [2] 18.4% | viability increase [3] -0.95% | viability [4] 107% | viability [5] 99.3% | inhibition [6] 1.78% | RAM network inhibition [7] -0.68%

COC(=O)C1=C(C)NC(=O)NC1C1CC=CCC1 (configuration not stated)
inactive: growth inhibition [1] -13.7% | growth inhibition [2] -8.8% | viability increase [3] 0.06% | viability [4] 96.2% | viability [5] 95.5% | inhibition [6] 3.1% | RAM network inhibition [7] 6.9%

NC(=O)SCC(=O)Nc1ccc(Cl)c(Cl)c1
inactive: growth inhibition [1] -0.33% | growth inhibition [2] 4.16% | viability increase [3] -7.83% | viability [4] 38% | viability [5] 42.8% | inhibition [6] 2.52% | RAM network inhibition [7] 4.56%

CCNC(=O)COc1ccc2ccccc2c1
inactive: growth inhibition [1] -2.77% | growth inhibition [2] 3.62% | viability increase [3] 0.99% | viability [4] 97.4% | viability [5] 99.6% | inhibition [6] 1.06% | RAM network inhibition [7] 1.53%

O=C(CCC1CC(=O)Nc2ccccc21)NCc1cccnc1 (configuration not stated)
inactive: growth inhibition [1] -10.7% | growth inhibition [2] -2.23% | viability increase [3] -1.06% | viability [4] 102% | viability [5] 90.5% | inhibition [6] 1.1% | RAM network inhibition [7] 12.5%

COc1ccc(C)cc1S(=O)(=O)NC1CCCCC1
inactive: growth inhibition [1] -9.02% | growth inhibition [2] -4.09% | viability increase [3] -0.23% | viability [4] 101% | viability [5] 101% | inhibition [6] 0.525% | RAM network inhibition [7] 6.79%

COc1ccc(Cl)cc1N(CC(=O)N1CCC(C)CC1)S(C)(=O)=O
inactive: growth inhibition [1] 5.7% | growth inhibition [2] 0.85% | viability increase [3] -1.75% | viability [4] 96.6% | viability [5] 92.7% | inhibition [6] 0.155% | RAM network inhibition [7] 1.72%

CCN(CC)S(=O)(=O)c1ccc(C(=O)Nc2nnc(C(C)C)s2)cc1
inactive: growth inhibition [1] -12.7% | growth inhibition [2] -1.79% | viability increase [3] 0.3% | viability [4] 104% | viability [5] 95% | inhibition [6] 1.25% | RAM network inhibition [7] 4.27%

CCOC(=O)c1cc(NC(=O)NCc2ccco2)c(C)nc1C
inactive: growth inhibition [1] -7.98% | growth inhibition [2] -25.8% | viability increase [3] -3.46% | viability [4] 105% | viability [5] 99.3% | inhibition [6] 1.57% | RAM network inhibition [7] 4.38%

c1ccc2[nH]c(-c3ccnc4ccccc34)nc2c1
inactive: growth inhibition [1] 0.915% | growth inhibition [2] -4.32% | viability increase [3] -4.45% | viability [4] 102% | viability [5] 95.9% | inhibition [6] 0.605% | RAM network inhibition [7] 2.99%

COc1ccc(S(=O)(=O)Cc2ccc(C(=O)NC(C)C)o2)cc1
inactive: growth inhibition [1] -1.35% | growth inhibition [2] 0.215% | viability increase [3] 1.22% | viability [4] 108% | viability [5] 99.6% | inhibition [6] -0.2% | RAM network inhibition [7] 1.2%

COc1ccccc1-n1c(CNC(=O)c2ccco2)nnc1SCC(=O)Nc1nccs1
inactive: growth inhibition [1] -0.655% | growth inhibition [2] -2.6% | viability increase [3] -5.08% | viability [4] 77.4% | viability [5] 66.2% | inhibition [6] 1.09% | RAM network inhibition [7] 1.25%

Cn1ccnc1SCc1cn2cc(Br)ccc2n1
inactive: growth inhibition [1] 2.79% | growth inhibition [2] 22.2% | viability increase [3] -3.12% | viability [4] 91.8% | viability [5] 84.7% | inhibition [6] 1.51% | RAM network inhibition [7] 4.08%

CC(C)c1cc(N2CCN(C(=O)c3ccco3)CC2)n2c(nc3ccccc32)c1C#N
inactive: growth inhibition [1] -3.91% | growth inhibition [2] 0.12% | viability increase [3] -5.67% | viability [4] 94.1% | viability [5] 91.6% | inhibition [6] 2.04% | RAM network inhibition [7] 3.57%

CCOC(=O)C(CCOc1cccc(CC)c1)C(=O)OCC
inactive: growth inhibition [1] 4.28% | growth inhibition [2] -17.2% | viability increase [3] -2.61% | viability [4] 89.5% | viability [5] 87% | inhibition [6] -0.12% | RAM network inhibition [7] 2.13%

CCOc1cccc(=O)c2c(C)n(Cc3ccco3)c(C)c12
inactive: growth inhibition [1] -12.4% | growth inhibition [2] -8% | viability increase [3] -3.8% | viability [4] 92.1% | viability [5] 84.9% | inhibition [6] 0.975% | RAM network inhibition [7] -0.46%
